Measured values published in ChEMBL document CHEMBL1649424, “Design, synthesis, and biological activity of novel 5-((arylfuran/1H-pyrrol-2-yl)methylene)-2-thioxo-3-(3-(trifluoromethyl)phenyl)thiazolidin-4-ones as HIV-1 fusion inhibitors targeting gp41” (J Med Chem, 2011).

Legend:
[1] = Cytotoxicity against human MT2 cells after 4 days by XTT assay; type: cell-based
How it was run: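 Cells (5 × 10⁵/mL) mixed with equal volume of compound at graded concentrations and held 4 days at 37 °C. XTT (1 mg/mL) containing 0.02 μM phenazine methosulphate added, then 4 h at 37 °C. Absorbance read at 450 nm. CC₅₀ by CalcuSyn.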

[2] = test system: Human immunodeficiency virus 1; experiment: Antiviral activity against HIV1 isolate 92US657 infected in human MT2 cells assessed as inhibition viral p24 antigen production after 4 days by ELISA; type: functional, organism-based; settings: Human immunodeficiency virus 1, isolate 92US657, MT2, 96 h
[3] = Selectivity index, ratio of CC50 for human MT2 cells to EC50 for HIV1 3B infected in human MT2 cells; type: toxicity, cell-based; settings: MT2 cells (CC50) and HIV1 3B infected MT2 cells (EC50)
How it was run: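 Selectivity index taken as MT-2 CC₅₀ (XTT, 4 days) divided by EC₅₀ against HIV-1 IIIB infection (p24 ELISA).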

[4] = test system: Human immunodeficiency virus 1; experiment: Antiviral activity against HIV1 3B infected in human MT2 cells assessed as inhibition viral p24 antigen production after 4 days by ELISA; type: functional, organism-based; settings: Human immunodeficiency virus 1, 3B, MT2, 96 h

Compound	CC50 at 96 h [1] [nM]	EC50 [2] [nM]	selectivity ratio [3]	EC50 [4] [nM]
O=C(O)c1cccc(-c2ccc(/C=C3\SC(=S)N(CCc4ccccc4)C3=O)o2)c1Cl	30400	521	411	74
O=C(O)c1cccc(-c2ccc(/C=C3\SC(=S)N(CCc4ccccc4)C3=O)o2)c1F	28100	1080	194	145
O=C(O)c1cccc(-c2ccc(/C=C3\SC(=S)N(CCc4ccccc4)C3=O)o2)c1O	16400	477	269	61
